Experimental data from different studies.
Each line is one published result; the experiments were not run side by side.
ALK L1196M: ALK tyrosine kinase receptor (ALK, Homo sapiens, UniProt Q9UM73, L1196M)
ALK C1156Y: ALK tyrosine kinase receptor (ALK, Homo sapiens, UniProt Q9UM73, C1156Y)
ALK: ALK tyrosine kinase receptor (ALK, Homo sapiens, UniProt Q9UM73)

`COc1cnc(Nc2cccc(S(N)(=O)=O)c2)nc1N1CCN(c2ccccc2)C(=O)C1` gave a remaining binding of 81% (ALK L1196M; binding, competition with immobilised ligand; 1 µM).
With `O=C(Nc1c[nH]nc1C(=O)NC1CCNCC1)c1cc(F)cc(F)c1` the remaining binding was 100% (ALK C1156Y; binding, competition with immobilised ligand; 1 µM).
`c1cncc(-c2cccc(Nc3nccc(NC4CCCCC4)n3)c2)c1` has a remaining binding of 57% (ALK L1196M; binding, competition with immobilised ligand; 10 µM).
With `O=C(NCCCN1CCOCC1)c1ccc(Nc2nccc(-c3cc4ccccc4s3)n2)cc1` the remaining binding was 97% (ALK C1156Y; binding, competition with immobilised ligand; 1 µM).
`O=S(=O)(NC1CCC(c2cc(F)ccc2F)(S(=O)(=O)c2ccc(Cl)cc2)CC1)C(F)(F)F` (centres unmarked) has a remaining binding of 94% (ALK L1196M; cell-free assay, competition with immobilised ligand; 1 µM).
`COc1ccnn2ncc(-c3ccnc(N(C)C)n3)c12` gave a remaining binding of 91% (ALK L1196M; binding; 1 µM).
`C[C@@H]1CN(c2cc(-c3nn(C)c4ccc(OC5(C)CC5)cc34)ncn2)C[C@H](C)O1` gave a remaining binding of 82% (ALK C1156Y; cell-free assay, competition with immobilised ligand; 1 µM).
For `Cc1cnc(Nc2ccc(C(=O)N3CCC(N4CCCC4)CC3)cc2)nc1-c1cc2ccccc2s1`, the remaining binding was 82% (ALK L1196M; binding, competition with immobilised ligand; 1 µM).
`CN1CCN(c2ccc(Nc3nccc(-c4cccc([N+](=O)[O-])c4)n3)cc2C(F)(F)F)CC1` gave a remaining binding of 42% (ALK C1156Y; binding; 10 µM).
The remaining binding of `Cc1cnn2ncc(-c3ccnc(N(C)C)n3)c2c1` is reported as 71% (ALK L1196M; binding; 1 µM).
The remaining binding of `NS(=O)(=O)c1cc(NC(=O)Cc2ccccc2)ccc1Oc1cccc(Cl)c1` is reported as 88% (ALK C1156Y; cell-free assay, competition with immobilised ligand; 1 µM).
With `O=C(c1ccc(Nc2ncc(Cl)c(-c3ccc(Cl)s3)n2)cc1)N1CCC(N2CCCC2)CC1` the remaining binding was 67% (ALK L1196M; binding, competition with immobilised ligand; 1 µM).
The remaining binding of `C[C@H]1CCN(c2nccc(-c3cnn4ncccc34)n2)C1` is reported as 99% (ALK C1156Y; binding; 1 µM).
`FC(F)(F)Oc1cccc(-c2cnc3ccc(-c4ccncc4)nn23)c1` gave a remaining binding of 100% (ALK; cell-free assay, competition with immobilised ligand; 5 µM).
The remaining binding of `CCOC(=O)c1cc2cc(-c3cc(C(=O)NCc4ccc(C(=O)O)cc4)nn3C)ccc2[nH]1` is reported as 98% (ALK L1196M; cell-free assay, competition with immobilised ligand; 0.1 µM).
For `CNC(=O)[C@@H]1CC[C@@H](n2c(-c3ccc4cnccc4c3)nc3ccc(C(=O)NCc4cccc(C(N)=O)c4)cc32)C1`, the remaining binding was 100% (ALK; binding, competition with immobilised ligand; 1 µM).
For `CN1CCN(c2ccc(Nc3nccc(-c4ccccc4)n3)cc2C(F)(F)F)CC1`, the remaining binding was 100% (ALK L1196M; binding; 10 µM).
The remaining binding of `C[C@@H]1CN(c2ccc3ncc(-c4ccc5[nH]nc(C6CC6)c5c4)n3n2)C[C@H](C)O1` is reported as 64% (ALK; binding, competition with immobilised ligand; 50 nM).
`CN([C@@H]1CCc2c(CC(=O)O)c3cc(S(C)(=O)=O)ccc3n2C1)S(=O)(=O)c1ccc(F)cc1` gave a remaining binding of 89% (ALK L1196M; cell-free assay, competition with immobilised ligand; 1 µM).
`N[C@@H]1CCN(c2nccc(-c3cnn4ncccc34)n2)C1` gave a remaining binding of 100% (ALK L1196M; binding; 1 µM).
The remaining binding of `N#Cc1ccccc1CSc1nnc2c(n1)[nH]c1ccccc12` is reported as 72% (ALK; binding, competition with immobilised ligand; 10 µM).
`O=C(NCC1CCOCC1)c1n[nH]cc1NC(=O)c1c(F)cccc1F` has a remaining binding of 100% (ALK L1196M; binding, competition with immobilised ligand; 1 µM).
For `Nc1ncc2c(n1)-c1c([nH]c3ccc(C#CC4CC4)cc13)CCCC2`, the remaining binding was 84% (ALK C1156Y; binding, competition with immobilised ligand; 1 µM).
`O=C(NCCCN1CCOCC1)c1ccc(Nc2ncc(Cl)c(-c3ccc(Cl)s3)n2)cc1` has a remaining binding of 67% (ALK; binding, competition with immobilised ligand; 1 µM).
With `O=C(NC[C@@H]1[C@H]2CN(C(=O)OCc3cc(C(F)(F)F)cc(C(F)(F)F)c3)C[C@@H]12)c1ccc2[nH]nnc2c1` the remaining binding was 79% (ALK; cell-free assay, competition with immobilised ligand; 1 µM).
`CC(C)(C)c1ccc(-c2nc(CBr)nn2-c2cccc(O)c2)cc1` gave a remaining binding of 78% (ALK; cell-free assay, competition with immobilised ligand; 10 µM).
The remaining binding of `CN(C)c1nccc(-c2cnn3ncccc23)n1` is reported as 100% (ALK; binding; 1 µM).
The remaining binding of `C=CC(=O)N1CCC(C(=O)NCC(=O)N2CCN(c3nc(-c4cnc(N)nc4C(F)F)nc(N4CCOCC4)n3)CC2)CC1` is reported as 91% (ALK C1156Y; binding, competition with immobilised ligand; 1 µM).
`COc1ncc2cc3ccccc3nc2c1C#N` has a remaining binding of 81% (ALK; cell-free assay, competition with immobilised ligand; 5 µM).
`CN(C)c1nccc(-c2cnc3ncccn23)n1` has a remaining binding of 82% (ALK C1156Y; binding; 1 µM).
For `O=C(c1ccc(Nc2ncc(Cl)c(-c3cc4ccccc4s3)n2)cc1)N1CCC(N2CCCC2)CC1`, the remaining binding was 100% (ALK L1196M; binding, competition with immobilised ligand; 1 µM).
With `CO[C@@H](C)c1c(Nc2ccc([C@H](N(C)C(=O)C3CCS(=O)(=O)CC3)C(F)(F)F)cc2)cnc2cc(Cl)nn12` the remaining binding was 100% (ALK L1196M; cell-free assay, competition with immobilised ligand; 1 µM).
`C[C@@H](c1ccc(-n2cnc3c(N)ncnc32)cc1)N1CCc2nn(C)c(Cc3ccccc3)c2C1=O` has a remaining binding of 76% (ALK; binding, competition with immobilised ligand; 0.1 µM).
For `CC1CCCN1c1nccc(-c2cnn3ncccc23)n1` (centres unmarked), the remaining binding was 69% (ALK; binding; 1 µM).
`O=C(c1ccc(Nc2nccc(-c3cc4ccccc4s3)n2)cc1)N1CCC(N2CCCC2)CC1` gave a remaining binding of 80% (ALK L1196M; binding, competition with immobilised ligand; 1 µM).
The remaining binding of `COc1cnc(Nc2cccc(S(N)(=O)=O)c2)nc1N1CCN(c2ccccc2)CC1` is reported as 100% (ALK C1156Y; binding, competition with immobilised ligand; 1 µM).
The remaining binding of `CN(C)c1ncc(F)c(-c2cnn3ncccc23)n1` is reported as 80% (ALK C1156Y; binding; 1 µM).
With `C[C@H](c1ccc(F)cc1)N(Cc1cccc(C(=O)O)c1)C(=O)c1cnc2ccccc2c1` the remaining binding was 94% (ALK; cell-free assay, competition with immobilised ligand; 1 µM).
